ChEMBL document CHEMBL1127543, “Dual angiotensin converting enzyme/thromboxane synthase inhibitors” (J Med Chem, 1994)
Each block holds one compound with its values, some of them ahead of it. Calls of active or inactive are those of the source. No cut-off for these calls is given here.

Tests used:
[1] = molecular target: T1, Angiotensin-converting enzyme (Oryctolagus cuniculus, UniProt P12822); assay: Tested for 50% inhibition of Angiotensin converting enzyme(ACE) obtained from rabbit lung (in vitro)
T1 sequence (P12822 whole entry): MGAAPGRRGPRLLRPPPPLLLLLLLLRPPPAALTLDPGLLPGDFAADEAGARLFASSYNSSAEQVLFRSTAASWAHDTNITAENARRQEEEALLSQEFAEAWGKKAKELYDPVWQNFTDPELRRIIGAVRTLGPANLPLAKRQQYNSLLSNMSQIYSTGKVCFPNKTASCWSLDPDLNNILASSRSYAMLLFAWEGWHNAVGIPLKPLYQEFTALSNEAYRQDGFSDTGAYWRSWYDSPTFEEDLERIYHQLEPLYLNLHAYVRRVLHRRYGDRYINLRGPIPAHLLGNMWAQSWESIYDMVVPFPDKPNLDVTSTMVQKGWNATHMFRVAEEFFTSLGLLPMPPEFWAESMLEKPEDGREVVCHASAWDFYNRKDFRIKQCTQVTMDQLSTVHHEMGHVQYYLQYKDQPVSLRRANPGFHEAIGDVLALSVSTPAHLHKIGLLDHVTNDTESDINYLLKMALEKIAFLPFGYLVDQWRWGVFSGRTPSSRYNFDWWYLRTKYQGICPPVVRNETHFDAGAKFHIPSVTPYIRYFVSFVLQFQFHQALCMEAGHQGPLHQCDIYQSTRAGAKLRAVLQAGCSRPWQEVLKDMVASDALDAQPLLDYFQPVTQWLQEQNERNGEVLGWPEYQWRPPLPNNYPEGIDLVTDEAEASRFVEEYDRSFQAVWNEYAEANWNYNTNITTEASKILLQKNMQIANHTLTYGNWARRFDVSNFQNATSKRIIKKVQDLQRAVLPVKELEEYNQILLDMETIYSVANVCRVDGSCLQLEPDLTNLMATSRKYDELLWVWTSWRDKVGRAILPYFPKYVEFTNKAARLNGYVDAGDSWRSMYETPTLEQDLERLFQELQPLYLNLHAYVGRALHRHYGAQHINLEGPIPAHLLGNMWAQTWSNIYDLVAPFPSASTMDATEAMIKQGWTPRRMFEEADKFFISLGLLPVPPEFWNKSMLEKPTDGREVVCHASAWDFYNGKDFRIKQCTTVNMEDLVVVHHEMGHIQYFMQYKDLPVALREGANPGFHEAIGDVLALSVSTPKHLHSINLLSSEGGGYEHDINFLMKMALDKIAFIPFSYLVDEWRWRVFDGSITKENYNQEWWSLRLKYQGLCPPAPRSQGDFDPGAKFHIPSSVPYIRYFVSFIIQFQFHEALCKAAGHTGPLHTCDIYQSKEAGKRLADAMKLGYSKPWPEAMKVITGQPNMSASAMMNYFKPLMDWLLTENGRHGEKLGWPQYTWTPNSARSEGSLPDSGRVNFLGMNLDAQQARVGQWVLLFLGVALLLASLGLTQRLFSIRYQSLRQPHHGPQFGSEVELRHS
Summary of the method: (§1)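 ACE was partially purified from rabbit lung and incubated with the synthetic substrate Hip-His-Leu. The hippuric acid product was measured spectrophotometrically. IC50 was read graphically from a range of inhibitor concentrations within the assay's linear range. Each determination was done in duplicate and repeated once.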

[2] = molecular target: T2, Thromboxane-A synthase (Homo sapiens, UniProt P24557); assay: Tested for 50% inhibition of thromboxane synthase (TxS) in human platelets (in vitro)
T2 sequence (P24557 whole entry): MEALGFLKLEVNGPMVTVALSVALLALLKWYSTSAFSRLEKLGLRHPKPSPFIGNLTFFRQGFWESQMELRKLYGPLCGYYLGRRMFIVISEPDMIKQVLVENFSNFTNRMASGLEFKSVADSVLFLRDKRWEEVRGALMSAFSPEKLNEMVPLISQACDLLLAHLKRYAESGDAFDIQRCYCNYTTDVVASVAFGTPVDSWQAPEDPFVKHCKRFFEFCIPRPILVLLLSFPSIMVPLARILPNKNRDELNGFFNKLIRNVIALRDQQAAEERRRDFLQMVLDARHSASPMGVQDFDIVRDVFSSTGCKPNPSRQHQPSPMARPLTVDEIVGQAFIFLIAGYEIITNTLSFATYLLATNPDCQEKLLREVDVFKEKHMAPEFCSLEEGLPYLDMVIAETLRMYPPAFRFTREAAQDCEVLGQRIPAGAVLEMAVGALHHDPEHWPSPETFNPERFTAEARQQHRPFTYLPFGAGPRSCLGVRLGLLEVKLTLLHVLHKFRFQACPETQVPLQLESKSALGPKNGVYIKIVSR
Summary of the method: (§2)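 IC50 was obtained graphically from a range of compound concentrations within the linear range of the assay. Determinations were made in duplicate and repeated once.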

[3] = system: Rattus norvegicus; assay: Tested for percent inhibition of maximum angiotensin I (AI) pressor response in rats on oral administration of 300 mg/kg after 2 hr; assay type: functional
Summary of the method: (§3)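 Conscious catheterized SHR were prepared as for blood pressure recording. At set times after dosing, angiotensin I was injected intraarterially in 0.5 mL. The rise in arterial pressure was recorded and expressed as percent inhibition of the angiotensin I pressor response.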

[4] = system: Rattus norvegicus; assay: Antihypertensive activity was measured in spontaneously hypertensive rat (SHR) by measuring the maximum blood pressure when administered orally at dose of 10 mg/kg after 4 hr; assay type: functional; conditions: route oral
Summary of the method: (§4)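 Conscious, fully ambulatory SHR (250–280 g) were fitted with an arterial catheter led through an infusion swivel inside a protective spring. After 24 h recovery from surgery, rats were housed singly. Mean arterial pressure was recorded continuously after dosing over a 6-h period, with later readings up to 24 h. Rats had chow and tap water freely under a 12-h light cycle.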

[5] = system: Rattus norvegicus; assay: Antihypertensive activity was measured in spontaneously hypertensive rat (SHR) by measuring the blood pressure after 24 hours when administered orally at dose of 10 mg/kg; assay type: functional; conditions: route oral; summary of the method: as §4
[6] = system: Rattus norvegicus; assay: Tested for percent inhibition of maximum angiotensin I (AI) pressor response in rats on oral administration of 300 mg/kg after 5 hr; assay type: functional; summary of the method: as §3
[7] = system: Rattus norvegicus; assay: Antihypertensive activity was measured in spontaneously hypertensive rat (SHR) by measuring the maximum blood pressure when administered orally at dose of 10 mg/kg after 6 h; assay type: functional; conditions: route oral; summary of the method: as §4
[8] = system: Rattus norvegicus; assay: Tested for percent inhibition of maximum angiotensin I (AI) pressor response in rats on oral administration of 300 mg/kg after 6 hr; assay type: functional; summary of the method: as §3
[9] = system: Rattus norvegicus; assay: Antihypertensive activity was measured in spontaneously hypertensive rat (SHR) by measuring the maximum blood pressure when administered orally at dose of 30 mg/kg after 6 h; assay type: functional; conditions: route oral; summary of the method: as §4
[10] = system: Rattus norvegicus; assay: Antihypertensive activity was measured in spontaneously hypertensive rat (SHR) by measuring the blood pressure after 24 hours when administered orally at dose of 30 mg/kg; assay type: functional; conditions: route oral
Summary of the method: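 Conscious, unrestrained, fully ambulatory SHR (250–280 g) fed normal pellet chow with free access to tap water, on a 12-h light cycle. Oral dosing used a vehicle at 1 mL/kg po. The read-out was the change in mean arterial pressure from control.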

[11] = molecular target: T2, Thromboxane-A synthase; assay: Tested for 50% inhibition of thromboxane synthase (TxS) in human platelets (in vitro); Not active; summary of the method: as §2
[12] = molecular target: T1, Angiotensin-converting enzyme; assay: Tested for 50% inhibition of Angiotensin converting enzyme(ACE) obtained from rabbit lung (in vitro); Not active; summary of the method: as §1
[13] = system: Rattus norvegicus; assay: Tested for percent inhibition of maximum angiotensin I (AI) pressor response in rats on oral administration of 300 mg/kg after 4 hr; assay type: functional; summary of the method: as §3
[14] = system: Rattus norvegicus; assay: Antihypertensive activity was measured in spontaneously hypertensive rat (SHR) by measuring the maximum blood pressure when administered orally at dose of 30 mg/kg after 4 h; assay type: functional; conditions: route oral; summary of the method: as §4
[15] = species: Rattus norvegicus; conditions: 30 mg/kg
[16] = system: Rattus norvegicus; assay: Antihypertensive activity was measured in spontaneously hypertensive rat (SHR) by measuring the blood pressure on interarterial administration at dose of 1 mg/kg after 4 h; assay type: functional, Artery; summary of the method: as §4
[17] = system: Rattus norvegicus; assay: Antihypertensive activity was measured in spontaneously hypertensive rat (SHR) by measuring the maximum blood pressure when administered orally at dose of 10 mg/kg after 4 h; assay type: functional; conditions: route oral; summary of the method: as §4
[18] = system: Rattus norvegicus; assay: Antihypertensive activity was measured in spontaneously hypertensive rat (SHR) by measuring the blood pressure after 24 hours on interarterial administration at dose of 1 mg/kg; Not significant; assay type: functional, organism-based; set-up: dose 1 mg/kg; conditions: Artery; summary of the method: as §4
[19] = species: Rattus norvegicus; conditions: 10 mg/kg

IC50 [1]: 90 nM
IC50 [2]: 20 nM
SMILES: Cc1c(-c2cccnc2)n(CCCCCCCC(=O)O[C@@H]2C[C@H](N[C@@H](CCc3ccccc3)C(=O)O)C(=O)N(CC(=O)O)c3ccccc32)c2ccccc12

IC50 [1]: 30 nM
IC50 [2]: 20 nM
SMILES: Cc1c(-c2cccnc2)n(CCCCP(=O)(O)OC2CCc3ccccc3N(CC(=O)O)C2=O)c2ccccc12 (stereo not given)

IC50 [1]: 7 nM
SMILES: NCCCC[C@H](N[C@@H]1CCc2ccccc2N(CC(=O)O)C1=O)C(=O)O
inhibition in vivo at 300 mg/kg [3]: 70%
Max delta BP [4]: -30 mmHg
Delta blood pressure [5]: -18 mmHg

IC50 [1]: 4 nM
IC50 [2]: 10 nM
SMILES: Cn1c(-c2cccnc2)c(CCCCCC(=O)NCCNCCCC[C@H](N[C@H]2CCc3ccccc3N(CC(=O)[O-])C2=O)C(=O)[O-])c2cc(Cl)ccc21.[K+].[K+]
inhibition in vivo at 300 mg/kg [6]: 39%
Max delta BP [7]: -38 mmHg
Delta blood pressure [5]: -23 mmHg

IC50 [1]: 10 nM
IC50 [2]: 18 nM
SMILES: CNCCN(CCCC[C@H](N[C@H]1CCc2ccccc2N(CC(=O)[O-])C1=O)C(=O)[O-])C(=O)CCCCCc1c(-c2cccnc2)n(C)c2ccc(Cl)cc12.[Na+].[Na+]
inhibition in vivo at 300 mg/kg [8]: 71%
Max delta BP [9]: -39 mmHg
Delta blood pressure [10]: -20 mmHg

IC50 [1]: 2 nM
IC50 [11]: Not Active
SMILES: CCOC(=O)[C@H](CCc1ccccc1)N[C@H]1CCc2ccccc2N(CC(=O)O)C1=O [BENAZEPRIL]

IC50 [12]: Not Active
SMILES: Cn1c(-c2cccnc2)c(CCCCCC(=O)O)c2cc(Cl)ccc21

IC50 [1]: 7 nM
IC50 [11]: Not Active
SMILES: O=C(O)CN1C(=O)[C@@H](N[C@@H](CCCCNCCO)C(=O)O)CCc2ccccc21
inhibition in vivo at 300 mg/kg [13]: 84%
Max delta BP [14]: -28 mmHg
Delta blood pressure [15]: inactive

IC50 [1]: 6 nM
SMILES: CC(=O)O[C@@H]1C[C@H](N[C@@H](CCc2ccccc2)C(=O)O)C(=O)N(CC(=O)O)c2ccccc21

IC50 [1]: 12 nM
IC50 [2]: 20 nM
SMILES: Cn1c(-c2cccnc2)c(CCCCCC(=O)N2CCC(NCCCC[C@H](N[C@@H]3CCc4ccccc4N(CC(=O)[O-])C3=O)C(=O)[O-])CC2)c2cc(Cl)ccc21.[Na+].[Na+]
inhibition in vivo at 300 mg/kg [3]: 76%
inhibition in vivo at 300 mg/kg [13]: 51%
Max delta BP [16]: -24 mmHg
Max delta BP [17]: -35 mmHg
Delta blood pressure [18]: inactive
Delta blood pressure [19]: inactive
